Columns and labels:
Format in all cases: functional, cell-based
Conditions in all cases: THP-1
[1] = target: C-C chemokine receptor type 2 (Homo sapiens) (UniProt P41597); assay: Antagonist activity at CCR2 in human THP1 cells assessed as inhibition of CCL2-induced chemotaxis after 2 hrs by microtiter format trans-well migration assay
Outline: (§1)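 Microtiter trans-well migration assay in Gey's balanced salt solution with 1 mg/mL endotoxin-free BSA, no fetal calf serum. Migration ran 2 h at 37 °C. Compounds dissolved in DMSO and added to both top and bottom compartments, final DMSO 1%.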

[2] = target: C-C chemokine receptor type 2 (Homo sapiens) (UniProt P41597); assay: Antagonist activity at CCR2 in human THP1 cells assessed as inhibition of CCL2-induced chemotaxis at 1000 nM after 2 hrs by microtiter format trans-well migration assay; outline: as §1
[3] = target: C-C chemokine receptor type 2 (Homo sapiens) (UniProt P41597); assay: Antagonist activity at CCR2 in human THP1 cells assessed as inhibition of CCL2-induced chemotaxis at 100 nM after 2 hrs by microtiter format trans-well migration assay; outline: as §1
[4] = target: C-C chemokine receptor type 2 (Homo sapiens) (UniProt P41597); assay: Antagonist activity at CCR2 in human THP1 cells assessed as inhibition of CCL2-induced chemotaxis at 10 nM after 2 hrs by microtiter format trans-well migration assay; outline: as §1
[5] = target: C-C chemokine receptor type 2 (Homo sapiens) (UniProt P41597); assay: Antagonist activity at CCR2 in human THP1 cells assessed as inhibition of CCL2-induced chemotaxis at 1 nM after 2 hrs by microtiter format trans-well migration assay; outline: as §1
[6] = target: C-C chemokine receptor type 2 (Homo sapiens) (UniProt P41597); assay: Antagonist activity at CCR2 in human THP1 cells assessed as inhibition of CCL2-induced chemotaxis at 0.1 nM after 2 hrs by microtiter format trans-well migration assay; outline: as §1
[7] = target: C-C chemokine receptor type 2 (Homo sapiens) (UniProt P41597); assay: Antagonist activity at CCR2 in human THP1 cells assessed as inhibition of CCL2-induced chemotaxis at 0.01 nM after 2 hrs by microtiter format trans-well migration assay; outline: as §1

Sequence of C-C chemokine receptor type 2 (Homo sapiens) (P41597 whole entry, looked up): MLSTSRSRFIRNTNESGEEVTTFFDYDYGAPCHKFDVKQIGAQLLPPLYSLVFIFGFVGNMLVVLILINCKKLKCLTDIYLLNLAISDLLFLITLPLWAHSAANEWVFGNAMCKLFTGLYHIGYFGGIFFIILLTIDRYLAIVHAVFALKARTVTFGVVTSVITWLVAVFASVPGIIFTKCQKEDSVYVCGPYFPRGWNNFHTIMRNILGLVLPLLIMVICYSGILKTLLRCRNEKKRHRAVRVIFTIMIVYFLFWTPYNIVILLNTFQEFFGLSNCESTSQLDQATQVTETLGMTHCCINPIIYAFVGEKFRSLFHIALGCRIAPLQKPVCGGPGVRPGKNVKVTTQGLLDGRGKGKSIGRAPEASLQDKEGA

| SMILES | ED50 [1] | further results |
| --- | --- | --- |
| CCCCCCCCCCC(C)C(=O)N[C@H]1CCCCNC1=O (mixture of isomers; form 1) | 3 nM |  |
| CC(C)=CCC(C)(C)C(=O)N[C@H]1CCCCNC1=O | 0.2 nM |  |
| CCCCCCCCCCC(C)C(=O)N[C@H]1CCCCNC1=O (mixture of isomers; form 2) | 3 nM |  |
| CCCCCCCCCCC(C)(C)C(=O)N[C@@H]1CCCCNC1=O | 4.5 nM | inhibition [2]: 98.5%; inhibition [3]: 101%; inhibition [4]: 69%; inhibition [5]: 36%; inhibition [6]: 20%; inhibition [7]: 5% |

The next lines start with results.

| ED50 [1] | SMILES | further results |
| --- | --- | --- |
| 1 nM | C=CCC(C)(C)C(=O)N[C@H]1CCCCNC1=O |  |
| 0.8 nM | O=C(N[C@H]1CCCCNC1=O)C1=CCCCC1 |  |
| 0.5 nM | O=C(N[C@H]1CCCCNC1=O)C1CCCCC1 |  |
| 0.08 nM | CC(C)CCC(C)(C)C(=O)N[C@H]1CCCCNC1=O |  |
| 5 nM | CCCCCC1CCC(C(=O)N[C@H]2CCCCNC2=O)CC1 (stereo partly specified) |  |
| 0.5 nM | CCCC(C)(C)C(=O)N[C@H]1CCCCNC1=O |  |

— ChEMBL document CHEMBL1136923, “Highly potent, orally available anti-inflammatory broad-spectrum chemokine inhibitors” (J Med Chem, 2009)
